Measurements published in ChEMBL document CHEMBL1135898, “Synthesis and antimycobacterial activity of 6-arylpurines: the requirements for the N-9 substituent in active antimycobacterial purines” (J Med Chem, 2002).
Converted amounts (≈) assume the structure as drawn.

Key:
Mycobacterium avium = assay: Minimum Inhibitory Concentration against drug-resistant strain of Mycobacterium tuberculosis avium; assay type: functional
In short: (§1)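 MICs by microplate alamar blue assay against M. tuberculosis strains resistant to isoniazid (ATCC 35822), rifampin (ATCC 35838), ethambutol, kanamycin or ciprofloxacin, drug-sensitive strain Erdman, and M. avium (ATCC 25291). MIC = minimum concentration giving 90% growth inhibition.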

[1] = tested on: Mycobacterium tuberculosis; assay: Minimum Inhibitory Concentration against drug-resistant strain of Mycobacterium tuberculosis Erdman; assay type: functional; in short: as §1

Clc1nc(-c2ccco2)c2ncn(Cc3ccccc3)c2n1
MIC (Mycobacterium avium): 25 µg/mL (≈ 80.5 µM)
MIC [1]: 12.5 µg/mL (≈ 40.2 µM)
